Test results as given in ChEMBL document CHEMBL3098105, “7,7'-Diazaindirubin--a small molecule inhibitor of casein kinase 2 in vitro and in cells” (Bioorg Med Chem, 2014).
The source made the active and inactive calls. No cut-off for these calls is given here.

How the values were obtained:
[1] = target: Glycogen synthase kinase-3 beta (Homo sapiens) (UniProt P49841); assay: Inhibition of GSK3-beta (unknown origin) assessed as residual activity at 1 uM relative to control
[2] = target: Cyclin-dependent kinase 4/cyclin D1 (Homo sapiens) (UniProt P11802+P24385); assay: Inhibition of CDK4/CycD1 (unknown origin) assessed as residual activity at 1 uM relative to control; format: protein-complex assay
[3] = target: T1, Aurora kinase A (Homo sapiens) (UniProt O14965); assay: Inhibition of Aurora-A (unknown origin) assessed as residual activity at 1 uM relative to control
T1 sequence (whole entry): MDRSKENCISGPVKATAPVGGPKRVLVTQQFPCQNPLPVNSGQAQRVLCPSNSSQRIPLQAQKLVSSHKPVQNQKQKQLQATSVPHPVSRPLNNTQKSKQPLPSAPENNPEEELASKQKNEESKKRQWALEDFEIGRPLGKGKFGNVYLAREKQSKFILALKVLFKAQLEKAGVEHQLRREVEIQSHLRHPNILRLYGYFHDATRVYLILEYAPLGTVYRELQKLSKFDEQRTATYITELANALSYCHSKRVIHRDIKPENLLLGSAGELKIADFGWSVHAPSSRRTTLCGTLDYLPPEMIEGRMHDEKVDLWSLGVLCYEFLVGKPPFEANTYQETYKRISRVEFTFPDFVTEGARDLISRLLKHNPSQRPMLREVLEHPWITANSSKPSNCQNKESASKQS

CAKI-1 = assay: Antiproliferative activity against human CAKI-1 cells after 3 days by sulforhodamine B assay; format: functional; settings: CAKI-1, 72 h
Summary of the method: (§1)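 Tested in the NCI 60 cell line panel. GI50 is the concentration giving 50% inhibition of cell growth, and values are the mean of two series of tests.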

ACHN = assay: Antiproliferative activity against human ACHN cells after 3 days by sulforhodamine B assay; format: functional; settings: 72 h; summary of the method: as §1
UACC-62 = assay: Antiproliferative activity against human UACC62 cells after 3 days by sulforhodamine B assay; format: functional; settings: UACC-62, 72 h
SK-MEL-5 = assay: Antiproliferative activity against human SK-MEL-5 cells after 3 days by sulforhodamine B assay; format: functional; settings: SK-MEL-5, 72 h; summary of the method: as §1
[4] = target: SRSF protein kinase 2 (Homo sapiens) (UniProt P78362); assay: Inhibition of human SRPK2 assessed as residual activity at 1 uM relative to control
[5] = target: Serine/threonine-protein kinase N2 (Homo sapiens) (UniProt Q16513); assay: Inhibition of human PRK2 assessed as residual activity at 1 uM relative to control
[6] = target: Serine/threonine-protein kinase PLK1 (Homo sapiens) (UniProt P53350); assay: Inhibition of human Plk1 assessed as residual activity at 1 uM relative to control
HL-60 = assay: Antiproliferative activity against human HL60 cells after 3 days by sulforhodamine B assay; format: functional; settings: HL-60, 72 h; summary of the method: as §1
CCRF-CEM = assay: Antiproliferative activity against human CCRF-CEM cells after 3 days by sulforhodamine B assay; format: functional; settings: 72 h; summary of the method: as §1
MCF7 = assay: Induction of late stage apoptosis in CK2-deficient human MCF7 cells at 0.25 to 4 uM after 24 hrs using propidium iodide/annexin V staining by FACS analysis; format: functional, cell-based
Summary of the method: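 MCF7 cells were then treated for 24 h, stained with FITC-annexin V in HEPES pH 7.4 binding buffer with 1.8 mM CaCl2 (15 min, dark, room temperature), then with PI (10 min), and analysed by FACS.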

[7] = target: Protein kinase C iota type (Homo sapiens) (UniProt P41743); assay: Inhibition of human PKCiota assessed as residual activity at 1 uM relative to control
[8] = target: Serine/threonine-protein kinase Nek11 (Homo sapiens) (UniProt Q8NG66); assay: Inhibition of human NEK11 assessed as residual activity at 1 uM relative to control
[9] = target: Serine/threonine-protein kinase MRCK alpha (Homo sapiens) (UniProt Q5VT25); assay: Inhibition of human MRCKalpha assessed as residual activity at 1 uM relative to control
[10] = target: MAP kinase-interacting serine/threonine-protein kinase 2 (Homo sapiens) (UniProt Q9HBH9); assay: Inhibition of human Mnk2 assessed as residual activity at 1 uM relative to control
[11] = target: Dual specificity mitogen-activated protein kinase kinase 4 (Mus musculus) (UniProt P47809); assay: Inhibition of mouse MKK4 assessed as residual activity at 1 uM relative to control
[12] = target: Dual specificity mitogen-activated protein kinase kinase 1 (Homo sapiens) (UniProt Q02750); assay: Inhibition of human MEK1 assessed as residual activity at 1 uM relative to control
[13] = target: Serine/threonine-protein kinase STK11 (Homo sapiens) (UniProt Q15831); assay: Inhibition of human LKB1 assessed as residual activity at 1 uM relative to control
[14] = target: Mitogen-activated protein kinase 10 (Homo sapiens) (UniProt P53779); assay: Inhibition of human JNK3 assessed as residual activity at 1 uM relative to control
[15] = target: Insulin receptor-related protein (Homo sapiens) (UniProt P14616); assay: Inhibition of human IRR assessed as residual activity at 1 uM relative to control
[16] = target: Homeodomain-interacting protein kinase 1 (Homo sapiens) (UniProt Q86Z02); assay: Inhibition of human HIPK1 assessed as residual activity at 1 uM relative to control
[17] = target: Vascular endothelial growth factor receptor 1 (Homo sapiens) (UniProt P17948); assay: Inhibition of human Flt1 assessed as residual activity at 1 uM relative to control
[18] = target: Ephrin type-A receptor 8 (Homo sapiens) (UniProt P29322); assay: Inhibition of human EphA8 assessed as residual activity at 1 uM relative to control
[19] = target: Calcium/calmodulin-dependent protein kinase type 1 (Homo sapiens) (UniProt Q14012); assay: Inhibition of human CaMK1 assessed as residual activity at 1 uM relative to control
[20] = target: Receptor-type tyrosine-protein kinase FLT3 (Homo sapiens) (UniProt P36888); assay: Inhibition of FLT3 (unknown origin) assessed as residual activity at 10 uM relative to control
[21] = target: Cyclin-dependent kinase 2/cyclin E1 (Homo sapiens) (UniProt P24864+P24941); assay: Inhibition of CDK2/CycE (unknown origin) assessed as residual activity at 10 uM relative to control; format: protein-complex assay
[22] = target: Proto-oncogene tyrosine-protein kinase Src (Homo sapiens) (UniProt P12931); assay: Inhibition of SRC (unknown origin) assessed as residual activity at 1 uM relative to control

Chain of Mitogen-activated protein kinase 10 (Homo sapiens) (P53779 whole entry): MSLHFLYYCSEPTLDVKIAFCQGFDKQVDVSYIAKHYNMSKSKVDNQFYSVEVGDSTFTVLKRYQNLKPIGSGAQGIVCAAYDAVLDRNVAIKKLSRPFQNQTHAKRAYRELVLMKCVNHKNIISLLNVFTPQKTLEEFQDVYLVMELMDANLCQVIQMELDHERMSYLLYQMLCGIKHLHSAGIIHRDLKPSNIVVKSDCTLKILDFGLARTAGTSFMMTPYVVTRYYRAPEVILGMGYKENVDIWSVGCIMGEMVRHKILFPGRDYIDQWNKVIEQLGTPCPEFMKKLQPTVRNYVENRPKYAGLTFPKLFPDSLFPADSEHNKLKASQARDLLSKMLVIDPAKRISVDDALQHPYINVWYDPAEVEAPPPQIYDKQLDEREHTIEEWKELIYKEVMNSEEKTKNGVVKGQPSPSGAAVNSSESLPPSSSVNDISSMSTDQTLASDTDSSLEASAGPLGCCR
Chain of Serine/threonine-protein kinase PLK1 (Homo sapiens) (P53350 whole entry): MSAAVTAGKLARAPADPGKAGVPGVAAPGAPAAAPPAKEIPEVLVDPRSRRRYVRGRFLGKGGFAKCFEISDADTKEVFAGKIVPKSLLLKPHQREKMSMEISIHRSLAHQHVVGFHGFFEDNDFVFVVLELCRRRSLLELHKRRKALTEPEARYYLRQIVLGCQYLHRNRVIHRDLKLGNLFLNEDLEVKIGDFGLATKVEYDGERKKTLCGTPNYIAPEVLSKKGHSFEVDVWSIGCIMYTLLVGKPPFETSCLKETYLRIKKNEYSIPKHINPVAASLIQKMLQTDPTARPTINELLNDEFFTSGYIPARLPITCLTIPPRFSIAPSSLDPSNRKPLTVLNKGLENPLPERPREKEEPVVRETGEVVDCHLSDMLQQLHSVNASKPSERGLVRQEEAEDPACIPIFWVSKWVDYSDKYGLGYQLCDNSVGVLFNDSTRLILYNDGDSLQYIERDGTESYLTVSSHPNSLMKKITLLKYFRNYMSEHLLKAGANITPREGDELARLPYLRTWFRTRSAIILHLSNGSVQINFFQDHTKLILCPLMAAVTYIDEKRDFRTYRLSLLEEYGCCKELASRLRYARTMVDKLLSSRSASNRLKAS
Chain of Dual specificity mitogen-activated protein kinase kinase 1 (Homo sapiens) (Q02750 whole entry): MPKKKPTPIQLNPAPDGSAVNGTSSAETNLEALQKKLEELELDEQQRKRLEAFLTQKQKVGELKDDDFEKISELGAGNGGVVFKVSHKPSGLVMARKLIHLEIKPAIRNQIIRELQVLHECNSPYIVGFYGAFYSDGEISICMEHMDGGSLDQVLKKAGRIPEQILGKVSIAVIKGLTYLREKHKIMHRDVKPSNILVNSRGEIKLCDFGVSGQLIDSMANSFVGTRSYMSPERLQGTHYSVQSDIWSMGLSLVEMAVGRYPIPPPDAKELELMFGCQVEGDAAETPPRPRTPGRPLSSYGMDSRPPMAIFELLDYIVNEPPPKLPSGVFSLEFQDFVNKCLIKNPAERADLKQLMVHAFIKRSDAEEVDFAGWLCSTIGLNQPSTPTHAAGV
Chain of SRSF protein kinase 2 (Homo sapiens) (P78362 whole entry, looked up): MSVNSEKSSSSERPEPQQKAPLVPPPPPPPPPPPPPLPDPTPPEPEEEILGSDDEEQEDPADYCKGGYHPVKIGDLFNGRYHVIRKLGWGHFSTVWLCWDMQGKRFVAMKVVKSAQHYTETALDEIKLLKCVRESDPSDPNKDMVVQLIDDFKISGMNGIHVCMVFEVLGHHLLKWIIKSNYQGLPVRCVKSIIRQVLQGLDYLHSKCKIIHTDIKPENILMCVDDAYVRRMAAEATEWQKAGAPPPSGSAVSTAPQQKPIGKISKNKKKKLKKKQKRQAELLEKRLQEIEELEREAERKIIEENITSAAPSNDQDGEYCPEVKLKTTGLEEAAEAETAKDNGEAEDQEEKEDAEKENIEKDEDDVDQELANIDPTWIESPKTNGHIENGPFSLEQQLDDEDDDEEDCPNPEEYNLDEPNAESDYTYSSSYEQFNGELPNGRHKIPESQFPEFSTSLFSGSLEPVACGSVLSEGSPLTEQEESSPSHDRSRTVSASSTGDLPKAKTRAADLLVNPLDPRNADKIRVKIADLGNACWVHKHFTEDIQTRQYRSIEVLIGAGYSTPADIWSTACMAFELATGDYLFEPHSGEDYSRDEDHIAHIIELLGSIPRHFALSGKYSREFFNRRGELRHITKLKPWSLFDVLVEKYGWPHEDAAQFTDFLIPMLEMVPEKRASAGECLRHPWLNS
Chain of Serine/threonine-protein kinase N2 (Homo sapiens) (Q16513 whole entry, looked up): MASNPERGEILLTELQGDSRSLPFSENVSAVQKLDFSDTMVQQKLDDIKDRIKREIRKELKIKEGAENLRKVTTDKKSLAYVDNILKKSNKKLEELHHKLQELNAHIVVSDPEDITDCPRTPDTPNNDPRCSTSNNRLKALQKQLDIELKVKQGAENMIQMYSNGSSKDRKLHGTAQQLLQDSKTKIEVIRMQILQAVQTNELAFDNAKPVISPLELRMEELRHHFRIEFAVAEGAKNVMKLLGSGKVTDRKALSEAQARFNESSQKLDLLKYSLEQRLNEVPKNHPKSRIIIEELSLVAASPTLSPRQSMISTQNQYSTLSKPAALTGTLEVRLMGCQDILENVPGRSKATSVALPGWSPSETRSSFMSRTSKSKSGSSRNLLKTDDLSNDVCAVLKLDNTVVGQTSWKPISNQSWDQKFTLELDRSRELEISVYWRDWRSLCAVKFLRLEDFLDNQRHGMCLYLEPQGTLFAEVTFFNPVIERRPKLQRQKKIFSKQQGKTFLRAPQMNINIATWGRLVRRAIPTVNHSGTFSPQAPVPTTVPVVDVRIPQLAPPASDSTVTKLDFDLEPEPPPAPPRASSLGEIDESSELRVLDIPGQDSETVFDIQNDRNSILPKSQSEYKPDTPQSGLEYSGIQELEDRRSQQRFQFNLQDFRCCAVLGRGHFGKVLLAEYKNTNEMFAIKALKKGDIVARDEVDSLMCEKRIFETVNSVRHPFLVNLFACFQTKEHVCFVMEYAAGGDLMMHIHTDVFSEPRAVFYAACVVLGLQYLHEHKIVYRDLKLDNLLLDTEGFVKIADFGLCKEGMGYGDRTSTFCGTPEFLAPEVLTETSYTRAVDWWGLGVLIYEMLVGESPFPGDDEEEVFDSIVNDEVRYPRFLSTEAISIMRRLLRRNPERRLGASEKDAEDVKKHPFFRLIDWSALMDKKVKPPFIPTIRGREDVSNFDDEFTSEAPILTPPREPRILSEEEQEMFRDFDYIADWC
Chain of Receptor-type tyrosine-protein kinase FLT3 (Homo sapiens) (P36888 whole entry): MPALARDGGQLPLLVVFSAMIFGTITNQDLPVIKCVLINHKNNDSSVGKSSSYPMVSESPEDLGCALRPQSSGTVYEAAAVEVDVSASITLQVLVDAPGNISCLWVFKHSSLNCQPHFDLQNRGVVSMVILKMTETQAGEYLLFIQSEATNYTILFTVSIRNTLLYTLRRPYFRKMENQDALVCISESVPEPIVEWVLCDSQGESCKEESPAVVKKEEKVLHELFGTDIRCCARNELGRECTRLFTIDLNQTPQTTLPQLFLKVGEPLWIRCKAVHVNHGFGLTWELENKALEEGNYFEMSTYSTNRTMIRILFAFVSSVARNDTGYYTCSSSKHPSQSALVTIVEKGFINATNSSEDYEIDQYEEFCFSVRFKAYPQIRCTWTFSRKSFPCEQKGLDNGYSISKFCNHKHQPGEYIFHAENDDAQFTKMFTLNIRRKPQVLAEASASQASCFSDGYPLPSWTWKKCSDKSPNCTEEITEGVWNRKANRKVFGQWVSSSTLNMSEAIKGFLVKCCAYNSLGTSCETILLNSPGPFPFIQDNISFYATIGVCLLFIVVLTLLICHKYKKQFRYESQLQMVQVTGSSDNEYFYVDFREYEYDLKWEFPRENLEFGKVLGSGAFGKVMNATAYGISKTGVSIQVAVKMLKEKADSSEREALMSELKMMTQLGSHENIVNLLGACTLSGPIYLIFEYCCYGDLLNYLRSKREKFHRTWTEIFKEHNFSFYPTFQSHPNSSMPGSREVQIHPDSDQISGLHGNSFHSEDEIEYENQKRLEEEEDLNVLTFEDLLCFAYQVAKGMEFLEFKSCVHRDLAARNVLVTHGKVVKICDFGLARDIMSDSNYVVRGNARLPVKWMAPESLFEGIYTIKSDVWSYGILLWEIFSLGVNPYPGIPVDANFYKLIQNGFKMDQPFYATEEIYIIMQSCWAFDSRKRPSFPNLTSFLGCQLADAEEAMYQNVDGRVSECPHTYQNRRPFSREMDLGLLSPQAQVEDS
Chain of Dual specificity mitogen-activated protein kinase kinase 4 (Mus musculus) (P47809 whole entry): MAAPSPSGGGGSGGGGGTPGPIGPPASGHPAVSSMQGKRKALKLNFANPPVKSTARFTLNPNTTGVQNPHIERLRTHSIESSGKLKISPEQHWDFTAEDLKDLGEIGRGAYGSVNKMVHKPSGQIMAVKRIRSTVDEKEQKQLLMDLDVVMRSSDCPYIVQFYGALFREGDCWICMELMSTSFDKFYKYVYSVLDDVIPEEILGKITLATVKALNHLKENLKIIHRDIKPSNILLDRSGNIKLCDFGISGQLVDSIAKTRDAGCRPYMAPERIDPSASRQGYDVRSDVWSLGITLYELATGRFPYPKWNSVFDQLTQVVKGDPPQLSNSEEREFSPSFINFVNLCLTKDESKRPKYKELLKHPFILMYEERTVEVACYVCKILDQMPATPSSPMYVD
Chain of Serine/threonine-protein kinase STK11 (Homo sapiens) (Q15831 whole entry): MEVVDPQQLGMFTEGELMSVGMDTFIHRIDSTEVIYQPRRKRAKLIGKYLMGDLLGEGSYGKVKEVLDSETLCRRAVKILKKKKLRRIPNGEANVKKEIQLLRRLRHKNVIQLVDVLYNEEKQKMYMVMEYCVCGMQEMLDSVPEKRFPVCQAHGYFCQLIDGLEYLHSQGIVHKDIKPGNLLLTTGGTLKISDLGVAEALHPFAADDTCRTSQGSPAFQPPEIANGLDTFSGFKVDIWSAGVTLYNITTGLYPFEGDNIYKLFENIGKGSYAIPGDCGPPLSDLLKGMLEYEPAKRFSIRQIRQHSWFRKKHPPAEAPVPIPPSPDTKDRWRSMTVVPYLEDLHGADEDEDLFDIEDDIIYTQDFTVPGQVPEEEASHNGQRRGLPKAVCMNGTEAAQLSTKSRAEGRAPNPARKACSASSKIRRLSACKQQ

Activity [1]: 92%
Activity [2]: 100%
Activity [3]: 85%
GI50 (ACHN): 1480 nM
GI50 (SK-MEL-5): 160 nM
Activity [4]: 108%
Activity [5]: 95%
Activity [6]: 101%
GI50 (HL-60): 1850 nM
GI50 (CCRF-CEM): 2740 nM
Activity [7]: 92%
Activity [8]: 73%
Activity [9]: 119%
Activity [10]: 99%
Activity [11]: 110%
Activity [12]: 96%
Activity [13]: 104%
Activity [14]: 120%
Activity [15]: 80%
Activity [16]: 80%
Activity [17]: 96%
Activity [18]: 114%
Activity [19]: 120%
Activity [20]: 86%
Activity [21]: 77%
Activity [22]: 99%
Structure (SMILES): O=C1Nc2ncccc2/C1=C1/Nc2ncccc2C1=O
GI50 (CAKI-1): 1020 nM
GI50 (UACC-62): 432 nM
Activity (MCF7): inactive
